Reference: ChEMBL document CHEMBL4371097, “Antibacterial Aromatic Polyketides Incorporating the Unusual Amino Acid Enduracididine” (J Nat Prod, 2019)
≈ marks a conversion by molar mass, not a printed value. Calls of active or inactive are those of the source. The rule behind the calls is not given here.

Columns and labels:
Staphylococcus aureus [1] = experiment: Antibacterial activity against multidrug-resistant Staphylococcus aureus isolate 3797 after 16 hrs by agar diffusion method; type: functional
[2] = tested on: Staphylococcus haemolyticus; experiment: Antibacterial activity against Staphylococcus haemolyticus isolate 1730 after 16 hrs by agar diffusion method; type: functional
[3] = tested on: Staphylococcus haemolyticus; experiment: Antibacterial activity against multidrug-resistant Staphylococcus haemolyticus isolate 1729 after 16 hrs by agar diffusion method; type: functional
[4] = tested on: Staphylococcus intermedius; experiment: Antibacterial activity against Staphylococcus intermedius ATCC 29663 after 16 hrs by agar diffusion method; type: functional
Streptococcus pyogenes = experiment: Antibacterial activity against Streptococcus pyogenes isolate 49 after 16 hrs by agar diffusion method; type: functional
Streptococcus pneumoniae [5] = experiment: Antibacterial activity against Streptococcus pneumoniae ATCC BAA1407 after 16 hrs by agar diffusion method; type: functional
Streptococcus pneumoniae [6] = experiment: Antibacterial activity against Streptococcus pneumoniae isolate 44 after 16 hrs by agar diffusion method; type: functional
Enterococcus faecium [7] = experiment: Antibacterial activity against Vancomycin A-inducible resistant Enterococcus faecium isolate 569 after 16 hrs by agar diffusion method; type: functional
Cutibacterium acnes = experiment: Antibacterial activity against Propionibacterium acnes ATCC 25746 after 16 hrs by agar diffusion method; type: functional
Clostridioides difficile = experiment: Antibacterial activity against Clostridium difficile ATCC 17858 after 16 hrs by agar diffusion method; type: functional
Staphylococcus aureus [8] = experiment: Antibacterial activity against methicillin-resistant Staphylococcus aureus isolate 3864 after 16 hrs by agar diffusion method; type: functional
Enterococcus faecium [9] = experiment: Antibacterial activity against Enterococcus faecium isolate 568 after 16 hrs by agar diffusion method; type: functional
[10] = tested on: Mycolicibacterium smegmatis; experiment: Antibacterial activity against Mycobacterium smegmatis after 16 hrs by agar diffusion method; type: functional, organism-based
Candida albicans = experiment: Antifungal activity against Candida albicans after 16 hrs by agar diffusion method; type: functional, organism-based
Staphylococcus aureus [11] = experiment: Bactericidal activity against Staphylococcus aureus ATCC 6538P at 8 times MIC up to 2 to 4 hrs by time kill assay relative to control; type: functional
Staphylococcus aureus [12] = experiment: Bactericidal activity against Staphylococcus aureus isolate 3797 at 8 times MIC up to 2 to 4 hrs by time kill assay relative to control; type: functional
Staphylococcus aureus [13] = experiment: Bactericidal activity against Staphylococcus aureus ATCC 6538P up to 8 times MIC up to 24 hrs by time kill assay; type: functional, organism-based
Staphylococcus aureus [14] = experiment: Bactericidal activity against Staphylococcus aureus isolate 3797 up to 8 times MIC up to 24 hrs by time kill assay; type: functional, organism-based
[15] = Growth inhibition of human PANC1 cells at 90 uM after 48 hrs by MTT assay relative to control; type: cell-based; details: PANC-1 cells, read-out: GI
HEK293 = experiment: Growth inhibition of HEK293 cells after 48 hrs by MTT assay; type: cell-based; details: Homo sapiens, HEK293, 48 h
Bacillus subtilis = experiment: Inhibition of cell wall synthesis in Bacillus subtilis BAU102 assessed as induction of beta-galactosidase activity preincubated for 120 mins followed by beta-galactosidase chromogenic substrate addition; type: functional, organism-based
Staphylococcus aureus [16] = experiment: Inhibition of DNA synthesis in Staphylococcus aureus isolate 12ST assessed as reduction in 5-[3H]thymidine incorporation preincubated for 5 mins followed by 5-[3H]thymidine addition and measured after 5 mins by liquid scintillation counting method; type: functional, organism-based
Outline: (§1)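 S. aureus 12ST was grown overnight in 0.2× LB, diluted 200-fold, and grown at 37 °C to OD600 0.2–0.25. Aliquots were exposed to compound for 5 min at 37 °C (0.5% DMSO maximum final). Label was then added ([6-3H]thymidine 0.15 μCi/sample; D-[6-3H]glucosamine 0.4 μCi/sample) for 5 min at 37 °C. Samples were precipitated with ice-cold 5% TCA for ≥30 min, filtered, washed, and scintillation counted.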

Staphylococcus aureus [17] = experiment: Inhibition of cell wall synthesis in Staphylococcus aureus isolate 12ST assessed as reduction in [3H]glucosamine hydrochloride incorporation preincubated for 5 mins followed by [3H]glucosamine hydrochloride addition and measured after 5 mins by liquid scintillation counting method; type: functional, organism-based; outline: as §1
Staphylococcus aureus [18] = experiment: Inhibition of RNA synthesis in Staphylococcus aureus isolate 12ST assessed as reduction in [3H]uridine incorporation up to 60 ug/ml preincubated for 5 mins followed by [3H]uridine addition and measured after 5 mins by liquid scintillation counting method; type: functional, organism-based
Outline: (§2)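 S. aureus 12ST was grown overnight in 0.2× LB, diluted 200-fold and grown at 37 °C to OD600 0.2–0.25. 80 µL aliquots got medium or compound (added at 10× final) for 5 min at 37 °C. [5,6-3H]uridine 0.15 µCi or L-[5-3H]tryptophan 0.25 µCi was added for 5 min more. Samples were precipitated in ice-cold 5% TCA, filtered and scintillation-counted. DMSO ≤0.5% final.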

Staphylococcus aureus [19] = experiment: Stimulation of protein synthesis in Staphylococcus aureus isolate 12ST assessed as increase in L-[3H]tryptophan incorporation preincubated for 5 mins followed by L-[3H]tryptophan addition and measured after 5 mins by liquid scintillation counting method; type: functional, organism-based; outline: as §2
Staphylococcus aureus [20] = experiment: microbe, parasite or virus in culture; details: ATCC 6538P, 16 h
Staphylococcus aureus [21] = experiment: microbe, parasite or virus in culture; details: ATCC 29213, 16 h

CN[C@H](CC(C)C)C(=O)N[C@H]1C(=O)N[C@@H](CC(N)=O)C(=O)N[C@H]2C(=O)N[C@H]3C(=O)N[C@H](C(=O)N[C@H](C(=O)O)c4cc(O)cc(O)c4-c4cc3ccc4O)[C@H](O)c3ccc(c(Cl)c3)Oc3cc2cc(c3O[C@@H]2O[C@H](CO)[C@@H](O)[C@H](O)[C@H]2O[C@H]2C[C@](C)(N)[C@H](O)[C@H](C)O2)Oc2ccc(cc2Cl)[C@H]1O [VANCOMYCIN]
MIC (Staphylococcus aureus [1]; isolate 3797, 16 h): 8 µg/mL (≈ 5.52 µM) | MIC ([2]; isolate 1730, 16 h): 2 µg/mL (≈ 1.38 µM) | MIC ([3]; isolate 1729, 16 h): 2 µg/mL (≈ 1.38 µM) | MIC ([4]; NCTC 11048, 16 h): 1 µg/mL (≈ 0.69 µM) | MIC (Streptococcus pyogenes; isolate 49, 16 h): 0.25 µg/mL (≈ 0.173 µM) | MIC (Streptococcus pneumoniae [5]; ATCC BAA1407, 16 h): 0.5 µg/mL (≈ 0.345 µM) | MIC (Streptococcus pneumoniae [6]; isolate 44, 16 h): 0.125 µg/mL (≈ 0.0863 µM) | MIC (Enterococcus faecium [7]; isolate 569, 16 h): > 128 µg/mL | MIC (Cutibacterium acnes; ATCC 25746, 16 h): 0.25 µg/mL (≈ 0.173 µM) | MIC (Clostridioides difficile; ATCC 17858, 16 h): 0.5 µg/mL (≈ 0.345 µM)

COc1c(OC)c2c(=O)c3cc(C)n(C(CC4CN(C)C(=N)N4)C(=O)O)c(=O)c3c(=O)c2c2cc3c(=O)c4cc(O)cc(O)c4c(=O)c3c(OC)c12 (stereo unspecified)
MIC (Staphylococcus aureus [8]; isolate 3864, 16 h): 0.03 µg/mL (≈ 0.0422 µM) | MIC (Staphylococcus aureus [1]; isolate 3797, 16 h): 0.03 µg/mL (≈ 0.0422 µM) | MIC ([2]; isolate 1730, 16 h): 0.03 µg/mL (≈ 0.0422 µM) | MIC ([3]; isolate 1729, 16 h): 0.015 µg/mL (≈ 0.0211 µM) | MIC ([4]; NCTC 11048, 16 h): 0.007 µg/mL (≈ 0.00985 µM) | MIC (Streptococcus pyogenes; isolate 49, 16 h): 0.5 µg/mL (≈ 0.704 µM) | MIC (Streptococcus pneumoniae [5]; ATCC BAA1407, 16 h): 0.25 µg/mL (≈ 0.352 µM) | MIC (Streptococcus pneumoniae [6]; isolate 44, 16 h): 0.25 µg/mL (≈ 0.352 µM) | MIC (Enterococcus faecium [9]; isolate 568, 16 h): 4 µg/mL (≈ 5.63 µM) | MIC (Enterococcus faecium [7]; isolate 569, 16 h): 2 µg/mL (≈ 2.81 µM) | MIC (Cutibacterium acnes; ATCC 25746, 16 h): 0.25 µg/mL (≈ 0.352 µM) | MIC (Clostridioides difficile; ATCC 17858, 16 h): 2 µg/mL (≈ 2.81 µM) | Activity [10]: inactive | Activity (Candida albicans): inactive | Activity (Staphylococcus aureus [11]): >99.9% | Activity (Staphylococcus aureus [12]): >99.9% | Activity (Staphylococcus aureus [13]): inactive | Activity (Staphylococcus aureus [14]): inactive | inhibition at 48 h, 90 µM [15]: 20% | IC50 (HEK293): 55 µM | inhibition (Bacillus subtilis): Active | IC50 (Staphylococcus aureus [16]): 2 µg/mL (≈ 2.81 µM) | inhibition (Staphylococcus aureus [16]): Dose-dependent effect | IC50 (Staphylococcus aureus [17]): 5 µg/mL (≈ 7.04 µM) | inhibition (Staphylococcus aureus [17]): Dose-dependent effect | inhibition (Staphylococcus aureus [18]): inactive | Activity (Staphylococcus aureus [19]): Active | MIC (Staphylococcus aureus [20]): 4 ng/mL (≈ 0.00563 µM) | MIC (Staphylococcus aureus [21]): 0.5 ng/mL (≈ 0.000704 µM)

GENTAMICIN
MIC (Staphylococcus aureus [8]): > 128 µg/mL | MIC (Staphylococcus aureus [1]): 64 µg/mL | MIC [2]: > 128 µg/mL | MIC [3]: > 128 µg/mL | MIC ([4]; NCTC 11048): < 0.125 µg/mL | MIC (Streptococcus pyogenes): 16 µg/mL | MIC (Streptococcus pneumoniae [5]): 64 µg/mL | MIC (Streptococcus pneumoniae [6]): 8 µg/mL | MIC (Enterococcus faecium [9]): 32 µg/mL | MIC (Enterococcus faecium [7]): 16 µg/mL | MIC (Cutibacterium acnes): 2 µg/mL | MIC (Clostridioides difficile): 128 µg/mL
